Laboratory results published in ChEMBL document CHEMBL1153853, “Colon-specific mutual amide prodrugs of 4-aminosalicylic acid for their mitigating effect on experimental colitis in rats” (Eur J Med Chem, 2009).
The source made the active and inactive calls. No cut-off for these calls is given here.

Assays:
[1] = Stability assessed as half life in hydrochloric acid buffer at pH 1.2; format: physicochemical
Procedure, shortened: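 10 mg prodrug in 900 ml HCl buffer pH 1.2 (0.05 M, ionic strength 0.5 set with KCl) at 37 ± 1 °C for 10 h. Remaining prodrug followed by UV at 251 and 285 nm; first-order kinetics, triplicate.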

[2] = Partition coefficient, log p in n-octanol/phosphate buffer at pH 7.4; format: physicochemical
Procedure, shortened: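 Partitioning between n-octanol and phosphate buffer pH 7.4 at 25 ± 1 °C.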

Pancreas = assay: Toxicity in rat pancreas; format: tissue-based; conditions: in vivo
Rattus norvegicus [3] = assay: Half life in TNBS-induced po dosed Wistar rat colitis model assessed as assessed as release of 4-aminosalicylic acid; format: ADME, organism-based; conditions: in vivo
[4] = Stability assessed as half life in phosphate buffer at pH 7.4; format: physicochemical
Procedure, shortened: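 Same set-up in phosphate buffer pH 7.4 (0.05 M, ionic strength 0.5 with KCl), 37 ± 1 °C, 10 h. Remaining prodrug read by UV at 255 and 290 nm; first-order kinetics, triplicate.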

Rattus norvegicus [5] = assay: Antiinflammatory activity against TNBS-induced Wistar rat colitis model assessed as decrease in ratio of colon to body weight treated po 3 days after TNBS induction for 8 days measured after 24 hrs of last treatment; format: functional
Procedure, shortened: (§1)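 Wistar rats (200–250 g, 12–15 weeks, n = 6/group), fasted 48 h, given TNBS 100 mg/kg in 50% ethanol (500 µl) intrarectally 8 cm via catheter under light ether; untreated 3 days, then dosed (controls got 1% carboxymethylcellulose); 11-day study. Sacrificed 24 h after last dose under isoflurane; 8 cm colon excised, colon/body weight ratio taken; mean of six.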

[6] = Aqueous solubility of the compound; format: physicochemical; conditions: water (aqueous)
Procedure, shortened: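 Solubility in distilled water at room temperature (25 ± 1 °C).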

[7] = Half life in rat fecal matter assessed as release of 4-aminosalicylic acid; format: ADME, tissue-based, Feces; conditions: in vitro
Procedure, shortened: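 Prodrug in phosphate buffer pH 7.4 (250 µg/ml, diluted to 50 µg/ml in 5 ml) added to 1 g fresh rat feces; incubated 37 °C anaerobically in a CO2 incubator for up to 20 h. Remaining prodrug read by UV at 255 nm (4AP) or 290 nm (4AT) against calibration curves; first-order fits, triplicate, mean K.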

Rattus norvegicus [8] = organism: Rattus norvegicus; assay: Antiinflammatory activity against TNBS-induced Wistar rat colitis model assessed as decrease in ratio of colon to body weight treated rectally 3 days after TNBS induction for 8 days measured after 24 hrs of last treatment; format: functional, organism-based; conditions: in the assay text read “treated orally” for “treated rectally”; procedure, shortened: as §1
Rattus norvegicus [9] = assay: Ulcerogenic effect in rat colon assessed as ulcer index at 2258.01 mg/kg by Rainsford's cold stress method; format: toxicity, organism-based; parameters: dose 2258.01 mg/kg; conditions: in vivo
Rattus norvegicus [10] = assay: Antiinflammatory activity against TNBS-induced Wistar rat colitis model assessed as decrease in severity of inflammation treated po 3 days after TNBS induction measured on day 7; format: functional, organism-based
Procedure, shortened: (§2)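 TNBS colitis in Wistar rats (100 mg/kg in 50% ethanol, intrarectal, 48 h fast), left untreated 3 days before dosing, vehicle 1% carboxymethylcellulose. Weight loss, stool consistency and rectal bleeding scored daily over 11 days; the daily clinical activity score is the average of the three, 0 (healthy) to 4 (maximal colitis); mean of six rats.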

Rattus norvegicus [11] = assay: Antiinflammatory activity against TNBS-induced po dosed Wistar rat colitis model assessed as inhibition of MPO activity in neutrophils per 100 mg of tissue; format: functional
Procedure, shortened: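 Colonic tissue from TNBS-colitis rats given oral treatment; MPO measured by the Krawisz method, one unit degrading […] hydrogen peroxide at 25 °C; reported as mU per 100 mg wet tissue.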

Rattus norvegicus [12] = organism: Rattus norvegicus; assay: Antiinflammatory activity against TNBS-induced Wistar rat colitis model assessed as decrease in severity of inflammation treated rectally 3 days after TNBS induction measured on day 7; format: functional, organism-based; conditions: in the assay text read “treated orally” for “treated rectally”; procedure, shortened: as §2
Liver = assay: Toxicity in rat liver; format: tissue-based; conditions: in vivo
Rattus norvegicus [13] = assay: Ulcerogenic effect in rat colon assessed as ulcer index at 2263.75 mg/kg by Rainsford's cold stress method; format: toxicity, organism-based; parameters: dose 2263.75 mg/kg; conditions: in vivo
Rattus norvegicus [14] = assay: Ulcerogenic effect in rat colon assessed as ulcer index at 1154.30 mg/kg by Rainsford's cold stress method; format: toxicity, organism-based; parameters: dose 1154.3 mg/kg; conditions: in vivo, 1154.3 mg/kg
Rattus norvegicus [15] = organism: Rattus norvegicus; assay: Antiinflammatory activity against TNBS-induced Wistar rat colitis model assessed as decrease in severity of inflammation treated rectally 3 days after TNBS induction for 8 days measured after 24 hrs of last treatment; format: functional, organism-based; procedure, shortened: as §2
Rattus norvegicus [16] = assay: Inhibition of TNBS-induced morphological change in rectaly administered Wistar rat colon; format: functional, organism-based
Rattus norvegicus [17] = assay: Half life in TNBS-induced po dosed Wistar rat colitis model assessed as assessed as release of 5-aminosalicylic acid; format: ADME, organism-based; conditions: in vivo
Rattus norvegicus [18] = assay: Ulcerogenic effect in rat colon assessed as ulcer index at 3000 mg/kg by Rainsford's cold stress method; format: toxicity, organism-based; parameters: dose 3000 mg/kg; conditions: in vivo

| half-life [1] | logD [2] | t1/2 (Rattus norvegicus [3]) | half-life [4] | solubility [6] | t1/2 [7] | t1/2 (Rattus norvegicus [17]) | SMILES | Activity (Pancreas) | Ratio (Rattus norvegicus [5]) | Activity (Rattus norvegicus [8]) | UI (Rattus norvegicus [9]) | Activity (Rattus norvegicus [10]) | Activity (Rattus norvegicus [11]) | Activity (Rattus norvegicus [12]) | Activity (Liver) | UI (Rattus norvegicus [13]) | UI (Rattus norvegicus [14]) | Activity (Rattus norvegicus [15]) | Activity (Rattus norvegicus [16]) | UI (Rattus norvegicus [18]) |
| --- | --- | --- | --- | --- | --- | --- | --- | --- | --- | --- | --- | --- | --- | --- | --- | --- | --- | --- | --- | --- |
| > 10 h | -0.19 | 6 h | > 10 h | 260 mg/mL | 5.72 h | – | Nc1ccc(C(=O)N[C@@H](Cc2c[nH]c3ccccc23)C(=O)[O-])c(O)c1.[Na+] | Non-toxic | 0.0071 | Active | 8.4 | Active | 49.24 mU | Active | Non-toxic | – | – | – | – | – |
| > 10 h | -0.21 | 6 h | > 10 h | 330 mg/mL | 6.87 h | – | Nc1ccc(C(=O)N[C@H](Cc2ccccc2)C(=O)[O-])c(O)c1.[Na+] | Non-toxic | 0.0073 | Active | – | Active | 46.57 mU | Active | Non-toxic | 6 | – | – | – | – |
| – | 1.01 | – | – | – | – | – | Nc1ccc(C(=O)O)c(O)c1 [AMINOSALICYLIC ACID] | – | – | Active | – | Active | 70.51 mU | Active | – | – | 69.61 | – | – | – |
| – | – | – | – | – | – | – | N[C@H](Cc1ccccc1)C(=O)O [D-PHENYLALANINE] | – | – | Active | – | Active | 61.43 mU | Active | – | – | – | Active | Active | – |
| – | – | – | – | – | – | – | Nc1ccc(O)c(C(=O)O)c1 [MESALAMINE] | – | – | – | – | Active | 60.85 mU | Active | – | – | 60.03 | – | – | – |
| – | – | – | – | – | – | 2 h | Nc1ccc(S(=O)(=O)Nc2ccccn2)cc1 [SULFAPYRIDINE] | – | – | – | – | – | – | – | – | – | – | – | – | – |
| – | – | – | – | – | – | 2 h | O=C(O)c1cc(/N=N/c2ccc(S(=O)(=O)Nc3ccccn3)cc2)ccc1O [SULFASALAZINE] | – | – | – | – | Active | 46.63 mU | Active | – | – | – | – | – | 5.83 |
| – | – | – | – | – | – | – | N[C@@H](Cc1c[nH]c2ccccc12)C(=O)O [TRYPTOPHAN] | – | – | Active | – | Active | 72.25 mU | Active | – | – | – | Active | Active | – |
